Data as given in paper PMC10915268 (Parasites, Hosts and Diseases, 2024).

How the values were obtained:
[1] = test system: P. berghei NK65; assay: 4-day suppressive test in P. berghei NK65-infected ICR mice; assay type: in vivo, Plasmodium berghei (ICR mice)
Method in brief: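 6-week-old ICR-1 mice were inoculated on day 0 with 107 blood-stage P. berghei NK65. The test compound was given i.v. at 10, 20 or 30 mg/kg once daily for 4 days. Body weight, survival and blood parasites were recorded daily for 2 weeks. At 8 dpi mice were euthanized and livers and spleens harvested.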

[2] = In vivo PK assessment in mice; design: species or system ICR mice; conditions: oral, 5 mg/kg single dose
Method in brief: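 Healthy female 7-week-old ICR mice (about 30 g), kept under specific pathogen-free conditions, three per group. Each got a single oral dose of test compound at 5 mg/kg. Blood was drawn at various times and plasma stored at −80°C. Levels were measured by LC–MS/MS with calibration and QC standards. Kinetic parameters came from regression of plasma concentration versus time.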

[3] = test system: Vero cells; assay: Cytotoxicity test using the MTT assay; assay type: cell-based; conditions: read-out: Vero CC50, 2-day compound exposure
Method in brief: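 Vero cells were seeded at 104 per well in DMEM with 10% FBS. 12 h later, serial concentrations of test compound were added for 2 days at 37°C, 5% CO2. MTT was then added for 2 h and absorbance read at 490 nm. CC50 was derived from percentage growth inhibition. Run in triplicate, mean±SD.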

[4] = Solubility in deionized water; assay type: physicochemical; conditions: saturated aqueous solution, HPLC UV 342 nm
Method in brief: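 Saturated solutions of the test compound salt were made in deionized water and measured by UHPLC with UV detection at 342 nm. 1% TFA in water was added to the solvent to keep the salt form. Standards at 5 concentrations gave a linear regression, from which solubility was calculated.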

[5] = test system: P. falciparum K1 (CQ-resistant strain); assay: In vitro antimalarial activity, P. falciparum K1; assay type: cell-based, Plasmodium falciparum; conditions: for K1 Relative SI: selective index (CC50/IC50), relative to SKM13-2HCl = 1
[6] = test system: P. falciparum 3D7 (CQ-sensitive strain); assay: In vitro antimalarial activity, P. falciparum 3D7; assay type: cell-based, Plasmodium falciparum; conditions: for 3D7 Relative SI: selective index (CC50/IC50), relative to SKM13-2HCl = 1
[7] = Turbidity of 1 mM drug in cell culture media; assay type: physicochemical; conditions: 1 mM dissolved in cell culture media (DMEM)
[8] = 10 mg/kg i.v. once daily for 4 days
[9] = 20 mg/kg, organs collected 8 dpi

For `CN(C)CCNC(=O)/C=C/[C@H](Cc1ccccc1)Nc1ccnc2cc(Cl)ccc12` [SKM13-2HCl], the parasitemia [1, 8] was “increased parasitemia”, the body weight ([1]; 10 mg/kg i.v. once daily for 4 days, infected mice) was “not observed” and the parasitemia ([1]; 20 mg/kg i.v. once daily for 4 days) was “effectively suppressed parasitemia”. For the same compound, the liver pigmentation [1, 9] was “decreased liver pigmentation”, the spleen size [1, 9] was “same size as those of the normal or CQ-treated groups” and the parasitemia ([1]; 30 mg/kg i.v. once daily for 4 days) was “effectively suppressed parasitemia”. For the same compound, the “curative effect (survival)” value ([1]; 30 mg/kg once daily, 6 dpi) was “complete curative effect”, the “Tmax_h, time to peak concentration” value [2] was 15 min and the “elimination half-life (t1/2)” value ([2]; comparison of both drugs) was “similar”. The “Cmax/AUC higher than that of SAM13-2HCl” value ([2]; versus SAM13-2HCl) was 2 fold, the CC50 [3] was 55200 ± 1100 nM and the “solubility in deionized water” value [4] was 850.8 mg/mL. The IC50 ([5]; read-out: K1 IC50, P. falciparum K1, synchronized parasites) was 366 ± 19.8 nM, the “K1 Relative SI” value [5] was 1 and the IC50 ([6]; read-out: 3D7 IC50, P. falciparum 3D7, synchronized parasites) was 53.1 ± 10 nM. For the same compound, the “3D7 Relative SI” value [6] was 1.0 and the turbidity [7] was “transparent”.
In the case of `CCN(CC)CCCC(C)Nc1ccnc2cc(Cl)ccc12` (centres unmarked) [CQ, Chloroquine], the parasitemia [1, 8] is reported as “significantly reduced parasite density”, the “K1 Relative SI” value [5] is reported as 3.5 and the “3D7 Relative SI” value [6] is reported as 6.0.
